Experiment [1] concerns MKN-45. Briefly: Induction of apoptosis in human MKN45 assessed as accumulation at subG1 phase at 10 uM incubated for 7 days by flow cytometry (reference value: 10.9 +/- 3.2%). It is filed as functional.
Experiment [2] relates to MKN-45. Description: Induction of apoptosis in human MKN45 assessed as accumulation at subG1 phase at 1 uM incubated for 7 days by flow cytometry (reference value: 10.9 +/- 3.2%). It is filed as functional. In general terms: Flow cytometry measures light scatter and fluorescence of single cells or particles in a stream.
Experiment [3] has as its system MKN-45. Description: Cytotoxic activity against human MKN45 cells assessed as cell viability at 20 uM incubated for 5 days by MTT assay. The experiment is classed as functional. The settings on record: MKN-45, 120 h, read-out: Activity. The method in brief:
(§1)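 MTT viability: exponentially growing cells, 10 000 viable cells/well in RPMI plated overnight, then exposed to test compounds for 3 days (HT-29, Molm-14) or 5 days (Mkn-45) at 37 °C, 5% CO2. MTT added for 4 h, then SDS/HCl solubilization overnight and absorbance read at 562 nm. Viability is expressed relative to untreated cells (100%). Triplicate.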

Experiment [4] relates to MKN-45. Briefly: Induction of apoptosis in human MKN45 assessed as accumulation at subG1 phase at 5 uM incubated for 7 days by flow cytometry (reference value: 10.9 +/- 3.2%). The experiment is classed as functional.
The subject of experiment [5] is HT-29. Description: Cytotoxic activity against human HT-29 cells assessed as cell viability at 26 uM incubated for 3 days by MTT assay. The experiment is classed as functional. The settings on record: HT-29, 72 h, read-out: Activity. In outline:
as §1
(Formazan colour is commonly taken as a measure of viable cells.)

Experiment [6] relates to MKN-45. Description: Induction of apoptosis in human MKN45 assessed as accumulation at subG1 phase at 20 uM incubated for 7 days by flow cytometry (reference value: 10.9 +/- 3.2%). It is filed as functional.
In experiment [7] the test system is MKN-45. Description: Cytotoxic activity against human MKN45 cells assessed as cell viability at 1 uM incubated for 5 days by MTT assay. The conditions noted are these: MKN-45, 120 h, read-out: Activity. It is filed as functional. In outline: as §1
In experiment [8] the test system is MKN-45. Description: Cytotoxic activity against human MKN45 cells assessed as cell viability at 0.5 uM incubated for 5 days by MTT assay. The settings on record: MKN-45, 120 h, read-out: Activity. It is filed as functional. In outline: as §1
In experiment [9] the test system is MKN-45. Briefly: Induction of apoptosis in human MKN45 assessed as accumulation at subG1 phase at 15 uM incubated for 7 days by flow cytometry (reference value: 10.9 +/- 3.2%). It is filed as functional.
The nature of experiment [10]: Inhibition of angiogenesis in chick embryo model assessed as reduction in vessel growth at 26 nM incubated for 24 hrs. It is filed as functional, Gallus gallus. The method in brief: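 White leghorn eggs incubated at 37.5 °C, 62% humidity. At 70 h, albumen removed and shell windowed. From 75 h, 15 agarose pellets (from a 26 mM DMSO stock in 2% agarose; final concentration 26 nM) placed on the area vasculosa.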

In experiment [11] the test system is MKN-45. Briefly: Cytotoxic activity against human MKN45 cells assessed as cell viability at 10 uM incubated for 5 days by MTT assay. The settings on record: MKN-45, 120 h, read-out: Activity. It is filed as functional. In outline:
as §1

Experiment [12] relates to HT-29. Description: Cytotoxic activity against human HT-29 cells assessed as cell viability at 2.6 uM incubated for 3 days by MTT assay. The experiment is classed as functional. The settings on record: HT-29, 72 h, read-out: Activity. The method in brief:
as §1

Experiment [13] has as its system HT-29. Briefly: Cytotoxic activity against human HT-29 cells assessed as cell viability at 7.9 uM incubated for 3 days by MTT assay. The experiment is classed as functional. The settings on record: HT-29, 72 h, read-out: Activity. In outline: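 HT-29 cells in exponential growth were seeded at 10 000 viable cells per well in RPMI and left overnight. They were then exposed to compound for 3 days at 37 °C under 5% CO₂. MTT was added for 4 h, followed by overnight solubilisation in 10% SDS/0.01 M HCl and absorbance at 562 nm. Viability is expressed as % of untreated cells (100%), in triplicate.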

In experiment [14] the test system is MKN-45. Description: Cytotoxic activity against human MKN45 cells assessed as cell viability at 5 uM incubated for 5 days by MTT assay. It is filed as functional. The conditions noted are these: MKN-45, 120 h, read-out: Activity. In outline:
as §1

Experiment [15] relates to HT-29. Description: Cytotoxic activity against human HT-29 cells assessed as cell viability at 52 uM incubated for 3 days by MTT assay. The settings on record: HT-29, 72 h, read-out: Activity. The experiment is classed as functional. In outline:
as §1

Experiment [16] deals with MKN-45. Briefly: Cytotoxic activity against human MKN45 cells assessed as cell viability at 50 uM incubated for 5 days by MTT assay. The experiment is classed as functional. The settings on record: MKN-45, 120 h, read-out: Activity. In outline:
as §1

Experiment [17] deals with HUVEC. Briefly: Induction of apoptosis in human HUVEC assessed as accumulation at subG1 phase at 0.79 uM incubated for 4 days by flow cytometry (reference value: 15.4 +/- 1.5%). The experiment is classed as functional.
Experiment [18] has as its target T1, Receptor-type tyrosine-protein kinase FLT3 (Homo sapiens, UniProt P36888).
T1 sequence (P36888 whole entry): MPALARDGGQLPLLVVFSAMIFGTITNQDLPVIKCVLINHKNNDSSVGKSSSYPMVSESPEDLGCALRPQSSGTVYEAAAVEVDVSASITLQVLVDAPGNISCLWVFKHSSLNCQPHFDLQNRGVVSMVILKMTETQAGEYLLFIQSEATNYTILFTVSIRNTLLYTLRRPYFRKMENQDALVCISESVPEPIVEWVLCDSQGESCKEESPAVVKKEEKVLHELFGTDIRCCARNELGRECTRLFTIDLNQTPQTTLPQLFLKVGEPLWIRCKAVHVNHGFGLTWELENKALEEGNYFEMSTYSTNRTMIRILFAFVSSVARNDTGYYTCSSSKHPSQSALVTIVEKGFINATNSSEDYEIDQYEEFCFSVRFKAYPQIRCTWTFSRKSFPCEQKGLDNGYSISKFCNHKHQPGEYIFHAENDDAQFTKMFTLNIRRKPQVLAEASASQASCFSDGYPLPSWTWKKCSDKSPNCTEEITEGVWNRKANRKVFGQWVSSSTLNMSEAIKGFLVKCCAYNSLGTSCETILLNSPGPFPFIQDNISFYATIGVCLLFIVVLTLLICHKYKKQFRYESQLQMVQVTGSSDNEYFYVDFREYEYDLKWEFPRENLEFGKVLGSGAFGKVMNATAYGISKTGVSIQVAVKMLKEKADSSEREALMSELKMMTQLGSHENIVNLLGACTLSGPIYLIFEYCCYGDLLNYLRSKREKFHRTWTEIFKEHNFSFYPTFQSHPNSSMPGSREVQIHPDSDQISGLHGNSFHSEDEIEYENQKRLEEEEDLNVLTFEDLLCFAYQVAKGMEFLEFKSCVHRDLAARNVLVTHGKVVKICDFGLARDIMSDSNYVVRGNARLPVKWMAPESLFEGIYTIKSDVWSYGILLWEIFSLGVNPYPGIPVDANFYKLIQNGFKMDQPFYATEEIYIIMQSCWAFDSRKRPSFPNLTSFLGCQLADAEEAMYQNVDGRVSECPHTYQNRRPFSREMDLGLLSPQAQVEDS
Briefly: Inhibition of FLT3. In outline: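 Run as an outsourced kinase profiling service (Millipore IC50 Profiler), with the protocol referred to the provider. Gives IC50 values and residual activity at 10 μM test compound. Compounds tested in duplicate.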

The subject of experiment [19] is HUVEC. Briefly: Induction of apoptosis in human HUVEC assessed as accumulation at subG1 phase at 2.6 uM incubated for 4 days by flow cytometry (reference value: 15.4 +/- 1.5%). It is filed as functional.
Experiment [20] concerns HT-29. Description: Induction of apoptosis in human HT-29 assessed as accumulation at subG1 phase at 1.18 uM incubated for 7 days by flow cytometry (reference value: 3.4 +/- 0.9%). The experiment is classed as functional. In outline: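 HT-29 cells, 1.5 × 10⁵ per well, plated overnight, then exposed for 7 days to irinotecan at 1.18 μM, alone or with 7.9 μM test compound. Cells were trypsinized and stained for 1 h at 4 °C in PI buffer (sodium citrate, Triton X-100, PI). Sub-G1 fraction measured by flow cytometry (Nicoletti method). Drug-free control used as baseline. Triplicate.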

The values below come from ChEMBL document CHEMBL2177085 (J Med Chem, 2012).

With `COc1cc(OC)cc(C2=C(c3c[nH]c4ncccc34)C(=O)NC2=O)c1`, the Activity in experiment [1] was determined as 31.8%; in [2] it was 12.7%; in experiment [4], 24.8%; in experiment [6], 55.7%; in experiment [9] it was 45.8%. For the same molecule, the viability at 20 µM in [3] turned out to be 62.1%. Also, the viability at 26 µM in experiment [5] was determined as 43%. In experiment [7], the viability at 1 µM turned out to be 118%. Moreover, the viability at 0.5 µM in experiment [8] was 118%. Besides, the “inhibition (INH)” value in experiment [10] stood at 25%. In experiment [11], the viability at 10 µM was 57%. Moreover, in experiment [12], the viability at 2.6 µM turned out to be 54.3%. Moreover, in experiment [13], the viability at 7.9 µM turned out to be 49.2%. The viability at 5 µM in [14] was found to be 60.4%. The viability at 52 µM in experiment [15] came out at 40.5%. Besides, in experiment [16], the viability at 50 µM worked out at 59.4%.

What is called IC50 is the midpoint of a concentration-inhibition curve. High values mean a need for much substance, low ones inhibition by little substance. In the case of `COc1cc(C2=C(c3c[nH]c4cccnc34)C(=O)NC2=O)cc(OC)c1OC`, the values for the Activity in experiment [17] and in [19] were 14.2% and 16.3%, respectively. The molecule further gave an IC50 in experiment [18] of no less than 1500 nM. Further, the “inhibition (INH)” value in [10] turned out to be 10%. In addition, the viability at 52 µM in [15] came to 65.8%.

Take `CCc1c2c(nc3ccc(OC(=O)N4CCC(N5CCCCC5)CC4)cc13)-c1cc3c(c(=O)n1C2)COC(=O)[C@]3(O)CC` [IRINOTECAN]: in experiment [20], the Activity is on record as 18.3%.
